Source: publication PMC5259643 (Journal of Veterinary Internal Medicine, 2017)
Like-named read-outs stand apart in the source and are kept apart here.

How the values were obtained:
[1] = Sedation of dogs with stage B2 MMVD; format: in vivo
[2] = Management of Addisonian crisis; format: in vivo, dogs; details: for outcome: HSS CRI 0.3 to 0.625 mg/kg/h (n = 7), dexamethasone IV 0.05 to 0.3 mg/kg (n = 8)
[3] = system: bacteria isolated from urinary cultures; assay: Urine culture sensitivity in dogs with DM and/or HAC; format: cell-based
E.Coli = assay: Cat with E.coli associated granulomatous colitis; format: in vivo
[4] = Oral torasemide in cats with CHF; format: in vivo
Procedure, shortened: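 Cats with CHF, previously on furosemide (median 6 mg/kg/24 h), were switched to oral torasemide. The median starting dose was 0.5 mg/kg/24 h (range 0.1–0.75), given once daily or split twice daily. Renal values and potassium were rechecked at follow-up.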

[5] = molecular target: Steroidogenic factor‐1 (SF‐1) (Canis lupus familiaris, UniProt A0A5K7W231); assay: Cortisol and mRNA in normal canine primary adrenocortical cell suspensions; format: cell-based, dogs; details: 10^‐8 to 10^‐5 M
Procedure, shortened: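 Primary adrenocortical cells from normal canine adrenals were cultured as suspensions, with synthetic ACTH added to mimic hypercortisolism. Cells were exposed to SF-1 inverse agonists, with a DMSO vehicle control. Cortisol was measured in the culture media. RT-qPCR gave relative mRNA expression of steroidogenic enzymes, SF-1 and MC2R.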

[6] = Hypothyroidism after low‐dose radioiodine in hyperthyroid cats; format: in vivo; details: 30 hypothyroid cats supplemented
Procedure, shortened: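 Hyperthyroid cats successfully treated with low-dose 131I (n = 569) had serum T4 and TSH measured at 1, 3, 6, 12 and ≥18 months after treatment. Cats that developed high TSH were classed as overtly hypothyroid if T4 was low, or subclinically hypothyroid if T4 was normal.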

Capillaria aerophila = assay: Anthelmintic treatment of feline lungworm infection; format: in vivo, cats; details: single administration, one cat
[7] = Echocardiography, blood pressure and heart rate before and after sedation; format: in vivo, cats; details: ten minutes after sedation
[8] = system: Aelurostrongylus abstrusus; Angiostrongylus vasorum; assay: Lungworm infection in cats and dogs in Rome treated with fenbendazole; format: in vivo
Procedure, shortened: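 Animals were diagnosed by faecal testing, BAL, lung cytology or post mortem. All received fenbendazole 50 mg/kg for 3 weeks, with further therapy according to clinical status; outcome was recorded.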

[9] = Laryngoscopy with doxapram stimulation in dogs with brachycephalic syndrome; format: in vivo
[10] = dogs with HAC; ref other studies; cited from earlier work
feline liver organoids = assay: Lipid accumulation in liver organoids exposed to free fatty acids; format: cell-based, cats; details: LD540, flow cytometry
Procedure, shortened: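 Feline liver organoids were incubated with vehicle or free fatty acids and stained with the lipophilic dye LD540. Fluorescence was quantified by flow cytometry. β-oxidation of excess fatty acids was probed with a CPT-1 inhibitor and with L-carnitine supplementation.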

[11] = molecular target: T1, serum angiotensin‐converting enzyme (ACE) (Canis lupus familiaris, UniProt A0A8I3S3I6); assay: Serum ACE activity after benazepril with or without pimobendan; format: in vivo, dogs; details: for serum ACE activity versus baseline: days 1 and 15
T1 sequence (A0A8I3S3I6 31-1241): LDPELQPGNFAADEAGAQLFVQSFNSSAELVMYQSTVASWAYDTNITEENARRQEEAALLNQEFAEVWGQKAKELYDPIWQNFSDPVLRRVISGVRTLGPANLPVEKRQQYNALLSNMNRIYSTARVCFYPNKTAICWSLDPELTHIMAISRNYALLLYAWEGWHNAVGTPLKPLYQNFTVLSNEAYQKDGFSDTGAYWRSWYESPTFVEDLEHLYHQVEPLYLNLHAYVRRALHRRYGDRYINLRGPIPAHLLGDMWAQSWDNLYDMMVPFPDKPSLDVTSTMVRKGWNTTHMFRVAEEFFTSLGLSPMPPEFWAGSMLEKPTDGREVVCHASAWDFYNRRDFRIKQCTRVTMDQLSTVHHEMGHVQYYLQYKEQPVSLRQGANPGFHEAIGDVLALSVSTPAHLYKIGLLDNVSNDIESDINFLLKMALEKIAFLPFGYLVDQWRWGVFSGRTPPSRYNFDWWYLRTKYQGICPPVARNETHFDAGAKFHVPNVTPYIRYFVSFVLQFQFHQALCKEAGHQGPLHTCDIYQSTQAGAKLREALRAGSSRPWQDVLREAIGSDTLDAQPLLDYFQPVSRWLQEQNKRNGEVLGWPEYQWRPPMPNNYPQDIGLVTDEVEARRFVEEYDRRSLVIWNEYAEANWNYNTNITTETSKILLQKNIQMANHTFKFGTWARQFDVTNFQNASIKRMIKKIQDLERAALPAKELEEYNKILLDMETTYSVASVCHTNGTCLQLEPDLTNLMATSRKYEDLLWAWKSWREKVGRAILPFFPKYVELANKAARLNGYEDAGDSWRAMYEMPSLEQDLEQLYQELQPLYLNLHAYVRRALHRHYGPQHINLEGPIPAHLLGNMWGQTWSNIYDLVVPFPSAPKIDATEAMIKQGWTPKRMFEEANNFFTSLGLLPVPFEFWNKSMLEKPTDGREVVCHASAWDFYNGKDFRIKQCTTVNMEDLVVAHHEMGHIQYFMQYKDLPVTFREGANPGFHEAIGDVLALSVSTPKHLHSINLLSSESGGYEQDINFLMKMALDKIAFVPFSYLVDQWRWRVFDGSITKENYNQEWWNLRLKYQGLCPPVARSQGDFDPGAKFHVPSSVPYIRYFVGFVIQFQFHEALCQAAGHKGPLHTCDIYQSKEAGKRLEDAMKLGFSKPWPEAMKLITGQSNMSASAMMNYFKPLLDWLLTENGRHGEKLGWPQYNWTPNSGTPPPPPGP
Procedure, shortened: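 In a prospective, randomised, parallel-group design, 48 healthy beagles were split into four groups: placebo twice daily; benazepril 0.5 mg/kg once each morning; benazepril 0.25 mg/kg twice daily; or benazepril 0.25 mg/kg plus pimobendan 0.125 mg/kg, both twice daily. Dosing was oral for 15 days. Serum ACE was assayed radio-enzymatically at baseline, at 12 post-dose times on day 1, and on day 15 (steady state).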

[12] = Simvastatin in dogs with hyperlipidemia; format: in vivo; details: three months; n = 5; range 181–399
[13] = Cortisol monitoring in dogs with hyperadrenocorticism on trilostane; format: in vivo
Procedure, shortened: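 Multicentre open-label prospective study in dogs with hyperadrenocorticism on trilostane. Serum cortisol was measured pre-trilostane, 3 h post-trilostane, and 1 h post-ACTH stimulation.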

[14] = Transcutaneous ICG plasma disappearance rate; format: in vivo, dogs
Procedure, shortened: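 Healthy dogs received indocyanine green 0.5 mg/kg IV daily on three days. The plasma disappearance rate was read transcutaneously with a monitor probe, and the intrasubject coefficient of variation was calculated from the daily values.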

[15] = ref previously reported data; cited from earlier work
Troglostrongylus brevior = assay: Anthelmintic treatment of feline lungworm infection; format: in vivo, cats; details: single administration; moxidectin n = 2, emodepside n = 1
T. brevior/A. abstrusus = assay: Anthelmintic treatment of feline lungworm infection; format: in vivo, cats; details: five of six cats
Procedure, shortened: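 Cats with natural Troglostrongylus brevior/Aelurostrongylus abstrusus co-infection were treated with one of: single topical emodepside (n = 1), single oral milbemycin oxime (n = 2), or moxidectin given two (n = 2) or three (n = 1) times. Clinical course and time to recovery were followed.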

Leishmania infantum = assay: Randomized allopurinol‐controlled trial in dogs with clinical leishmaniosis; format: in vivo; details: bone marrow; with MGA

Sequence of Steroidogenic factor‐1 (SF‐1) (A0A5K7W231 1-461): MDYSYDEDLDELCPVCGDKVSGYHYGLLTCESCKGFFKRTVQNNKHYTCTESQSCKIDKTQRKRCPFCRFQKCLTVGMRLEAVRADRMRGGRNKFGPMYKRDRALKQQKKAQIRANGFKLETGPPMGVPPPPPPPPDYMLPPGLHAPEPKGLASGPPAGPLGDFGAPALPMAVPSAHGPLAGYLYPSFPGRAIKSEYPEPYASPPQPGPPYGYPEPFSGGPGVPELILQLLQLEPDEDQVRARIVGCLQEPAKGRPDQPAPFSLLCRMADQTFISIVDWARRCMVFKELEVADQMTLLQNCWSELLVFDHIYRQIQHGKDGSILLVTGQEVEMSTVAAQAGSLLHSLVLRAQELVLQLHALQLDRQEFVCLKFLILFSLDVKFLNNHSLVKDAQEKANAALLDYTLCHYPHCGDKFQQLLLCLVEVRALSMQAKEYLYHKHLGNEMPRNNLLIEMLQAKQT

Compound: Cc1cccc(C(C)c2cnc[nH]2)c1C (stereo not drawn) [M group, medetomidine]
- regurgitant jet area (ARJ/LAA) ([1]; T1, 30 minutes after medetomidine, n = 8 per group): significantly decreased
- body weight‐indexed LVIDs ([1]; T1, P < 0.05): increased
- shortening fraction ([1]; T1, P < 0.05): decreased

Compound: C[C@@H]1C[C@H]2[C@@H]3CCC4=CC(=O)C=C[C@]4(C)[C@@]3(F)[C@@H](O)C[C@]2(C)[C@@]1(O)C(=O)CO [dexamethasone]
- outcome [2]: all patients surviving to discharge

Compound: CCN1CCN(c2cc3c(cc2F)c(=O)c(C(=O)O)cn3C2CC2)CC1 [enrofloxacin]
- bacterial resistance [3]: 38%
- clinical response (E.Coli; 5 mg/kg SID for 6 weeks, one cat): complete resolution of clinical signs
- remission sustained (E.Coli; to date): 4 months

Compound: C[C@]12CCC(=O)C=C1CC[C@@H]1[C@@H]2[C@@H](O)C[C@@]2(C)[C@H]1CC[C@]2(O)C(=O)COC(=O)CCC(=O)O [HSS, hydrocortisone sodium succinate]
- outcome [2]: all patients surviving to discharge
- median time for Na+ concentration to normalise ([2]; group A (HSS) versus group B (dexamethasone), P = 0.0424): significantly shorter in group A compared to group B

Compound: Cc1cccc(Nc2ccncc2S(=O)(=O)NC(=O)NC(C)C)c1 [torasemide]
- main adverse clinical effect ([4]; in vivo): worsening azotaemia
- tolerability ([4]; in vivo): tolerated by this population of cats with CHF
- median survival time after commencing torasemide ([4]; range 7–177 d, 11 cats): 48 days

Compound: CCOC(=O)C(C)Oc1cccc2c(=O)n(CC(=O)Nc3ccc4c(c3)OCCO4)ccc12 (stereo not drawn) [IsoqA]
- effect on cortisol production [5]: no significant effect on cortisol production

Compound: N[C@@H](Cc1cc(I)c(Oc2cc(I)c(O)c(I)c2)c(I)c1)C(=O)O [Levothyroxine]
- serum TSH and creatinine [6]: significantly decreased both serum TSH and creatinine concentrations

Compound: eprinomectin
- outcome (Capillaria aerophila): healthy after two weeks

Compound: dexmedetomidine and buprenorphine
- IVSd, IVSs, LVPWd, LVPWs, Ao, La/Ao, pulmonic acceleration time [7]: did not differ pre‐ and post‐sedation
- LVIDd, LVIDs, RVIDd, LA, pulmonic deceleration time, SBP, DBP, MAP ([7]; 50 cats, P ≤ 0.022): increased after sedation
- Vmax Ao, Vmax A pulm, FS, AT/DT and HR ([7]; P < 0.0001): decreased after sedation

Compound: COC(=O)Nc1nc2ccc(Sc3ccccc3)cc2[nH]1 [fenbendazole]
- outcome in dogs ([8]; 50 mg/kg for 3 weeks plus other therapy, 21 dogs): Five dogs died; the others recovered
- outcome in cats ([8]; 50 mg/kg for 3 weeks, 20 cats): fully recovered

Compound: CCN1CC(CCN2CCOCC2)C(c2ccccc2)(c2ccccc2)C1=O.Cl (stereo not drawn) [Dxp, doxapram hydrochloride]
- mean degree of laryngeal collapse (0 to 3) ([9]; after 1.1 mg/kg IV, before 1.64 [0–3], P < 0.001, 26 dogs): 1.07 [0–3]
- laryngeal abduction ([9]; after injection): significant abduction of laryngeal cartilages could be observed in all dogs

Compound: Clc1ccc(C(c2ccccc2Cl)C(Cl)Cl)cc1 (stereo not drawn) [mitotane]
- mean survival time [10]: 985 ± 57 days

Compound: C[N+](C)(C)C[C@H](O)CC(=O)[O-] [L‐carnitine]
- lipid accumulation under excess FFA (feline liver organoids): attenuated

Compound: CCOC(=O)[C@H](CCc1ccccc1)N[C@H]1CCc2ccccc2N(CC(=O)O)C1=O [benazepril]
- serum ACE activity versus baseline ([11]; group B, 0.5 mg/kg once daily PO): significant reductions in serum ACE activity compared to baseline
- serum ACE activity versus baseline ([11]; group C, 0.25 mg/kg twice daily PO): significant reductions in serum ACE activity compared to baseline
- 0.25 mg/kg twice daily compared to 0.5 mg/kg once daily ([11]; non‐inferiority shown): equivalent inhibition of serum ACE activity

Compound: CCOC(=O)[C@@]1(CCCCCCOc2ccc(Cl)cc2)CO1 [etomoxir]
- lipid accumulation under excess FFA (feline liver organoids): enhanced

Compound: CCC(C)(C)C(=O)O[C@H]1C[C@@H](C)C=C2C=C[C@H](C)[C@H](CC[C@@H]3C[C@@H](O)CC(=O)O3)[C@H]21 [simvastatin]
- plasma cholesterol [12]: 298 ± 109.9

Compound: C[C@]12CC[C@H]3[C@@H](CC[C@@]45O[C@@H]4C(O)=C(C#N)C[C@]35C)[C@@H]1CC[C@@H]2O [trilostane]
- median cortisol pre‐trilostane ([13]; 21 dogs, 45 pairs on same dose): 114.0 nmol/L
- median cortisol 1 hour post‐ACTH stimulation ([13]; dog, in vivo): 110.0 nmol/L
- median cortisol 3 hours post‐trilostane ([13]; significantly lower than the other two): 53.5 nmol/L
- mean survival time [10]: 1051 ± 78 days

Compound: CC1(C)C(/C=C/C=C/C=C/C=C2\N(CCCCS(=O)(=O)O)c3ccc4ccccc4c3C2(C)C)=[N+](CCCCS(=O)(=O)[O-])c2ccc3ccccc3c21 [ICG, Indocyanine green]
- mean ICG‐PDR ([14]; day one, 0.5 mg/kg IV, six healthy Beagles, transcutaneous): 7.8 ± 3.4 %/min
- mean ICG‐PDR ([14]; day three): 7.9 ± 2.6 %/min
- mean ICG‐PDR ([14]; day two): 8.8 ± 3.7 %/min
- highest individual %CV ([14]; dog, in vivo): 52.5%
- mean intrasubject %CV of ICG‐PDR ([14]; three consecutive days): 35.9 ± 16.8%
- mean ICG‐PDR [15]: 7.79 ± 3.3 %/min

Compound: CO/N=C1\C[C@]2(C[C@@H]3C[C@@H](C/C=C(\C)C[C@@H](C)/C=C/C=C4\CO[C@@H]5[C@H](O)C(C)=C[C@@H](C(=O)O3)[C@]45O)O2)O[C@H](/C(C)=C/C(C)C)[C@H]1C [moxidectin]
- time to recovery (Troglostrongylus brevior): 14 to 42 days
- time to being healthy (T. brevior/A. abstrusus): 14 to 42 days

Compound: Oc1ncnc2[nH]ncc12 [allopurinol]
- parasite load by RT‐QPCR (Leishmania infantum): significantly reduced parasite load
